Measurements: ChEMBL document CHEMBL1122845, “Inhibitors of blood platelet aggregation. Effects of some 1,2-benzisothiazol-3-ones on platelet responsiveness to adenosine diphosphate and collagen” (J Med Chem, 1985)

Tests used:
[1] = test system: Rattus norvegicus; assay: The compound was tested ex vivo at a dose of 0.15 mmol/kg for ADP induced platelet aggregation in rat
[2] = test system: Rattus norvegicus; assay: The compound was tested ex vivo at a dose of 0.15 mmol/kg for collagen induced platelet aggregation in rat; assay type: functional
Procedure, shortened: (§1)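 Male rats (~200 g) or guinea pigs (~300 g), overnight fasted, n=5-10, received compound orally in 1% methylcellulose (5 mL/kg); vehicle-only controls. After 2 h, CO2 kill and vena cava blood into citrate (102 mM rat, 129 mM guinea pig). PRP set to 800000/µL (rat) or 500000/µL (guinea pig). Collagen EC50 (response of 50 mm; max 50 µg/mL) interpolated from a log plot. Dose ratio = treated/control mean EC50; t-test. Pooled PRP sometimes used.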

[3] = test system: Cavia porcellus; assay: The compound was tested ex vivo at a dose of 0.15 mmol/kg for collagen induced platelet aggregation in guinea pig; assay type: functional
Procedure, shortened: as §1

[4] = test system: Cavia porcellus; assay: The compound was tested ex vivo at a dose of 0.15 mmol/kg for ADP induced platelet aggregation in guinea pig
[5] = test system: Cavia porcellus; assay: The compound was tested ex vivo at a dose of 0.02 mmol/kg for collagen induced platelet aggregation in guinea pig; assay type: functional
Procedure, shortened: as §1

[6] = test system: Rattus norvegicus; assay: The compound was tested ex vivo at a dose of 0.08 mmol/kg for ADP induced platelet aggregation in rat; assay type: functional
Procedure, shortened: (§2)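 Fasted male rats (~200 g) or guinea pigs (~300 g), n=5-10, dosed orally (5 mL/kg) in 1% methylcellulose; methylcellulose alone as control. Killed with CO2 after 2 h. Vena cava blood citrated (102 mM rat, 129 mM guinea pig); PRP adjusted to 800000/µL (rat) or 500000/µL (guinea pig). EC25 for first-phase ADP aggregation (max 8 µM) interpolated from two 2-fold-spaced ADP levels. Dose ratio = treated/control mean EC25; Student's t-test. Some groups tested as pooled PRP.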

[7] = test system: Rattus norvegicus; assay: The compound was tested ex vivo at a dose of 0.08 mmol/kg for collagen induced platelet aggregation in rat; assay type: functional
Procedure, shortened: as §1

[8] = test system: Cavia porcellus; assay: The compound was tested ex vivo at a dose of 0.08 mmol/kg for ADP induced platelet aggregation in guinea pig; assay type: functional
Procedure, shortened: as §2

[9] = test system: Cavia porcellus; assay: The compound was tested ex vivo at a dose of 0.04 mmol/kg for ADP induced platelet aggregation in guinea pig
[10] = organism: Homo sapiens; assay: In vitro inhibitory activity against human platelet aggregation in the presence of collagen; assay type: functional
Procedure, shortened: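 Aggregation measured photometrically in human citrated PRP (350000 platelets/µL, stirred at 1100 rpm). Compound or saline preincubated 3 min at 37 °C. Collagen at a just-maximal level chosen for each sample (typically 0.7-1.4 µg/mL). Maximum increase in light transmission measured. IC50 = concentration giving 50% inhibition.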

[11] = test system: Rattus norvegicus; assay: The compound was tested ex vivo at a dose of 0.04 mmol/kg for collagen induced platelet aggregation in rat; assay type: functional
Procedure, shortened: as §1

[12] = test system: Rattus norvegicus; assay: The compound was tested ex vivo at a dose of 0.04 mmol/kg for ADP induced platelet aggregation in rat; assay type: functional
Procedure, shortened: as §2

[13] = test system: Cavia porcellus; assay: The compound was tested ex vivo at a dose of 0.04 mmol/kg for ADP induced platelet aggregation in guinea pig; assay type: functional
Procedure, shortened: as §2

[14] = test system: Cavia porcellus; assay: The compound was tested ex vivo at a dose of 0.08 mmol/kg for collagen induced platelet aggregation in guinea pig; assay type: functional
Procedure, shortened: as §1

[15] = test system: Rattus norvegicus; assay: The compound was tested ex vivo at a dose of 0.15 mmol/kg for collagen induced platelet aggregation in rat
[16] = test system: Cavia porcellus; assay: The compound was tested ex vivo at a dose of 0.15 mmol/kg for ADP induced platelet aggregation in guinea pig; assay type: functional
Procedure, shortened: as §2

SMILES | Activity [1] | Activity [2] | collagen EC50 dose ratio (treated/control) [3] | Activity [4] | Activity [5] | Activity [6] | Activity [7] | Activity [8] | Activity [9] | IC50 [10] | Activity [11] | Activity [12] | Activity [3] | Activity [13] | Activity [14] | Activity [15] | Activity [16]
CCN(CC)CCn1sc2cc(OC)c(OC)cc2c1=O | 2.2 | 1.5 | >47 | 1.1 | – | – | – | – | – | – | – | – | – | – | – | – | –
O=C1C(CC[S+]([O-])c2ccccc2)C(=O)N(c2ccccc2)N1c1ccccc1 (stereo not drawn) [SULFINPYRAZONE] | – | 1.1 | – | – | 2.9 | 1.2 | 1.8 | 1.6 | 1.1 | 870 µM | 1.3 | 1 | 3.2 | 1.1 | 6.2 | 1.2 | 1.1
